Screening data (PubChem BioAssay)
The full list was thinned out, with hits kept by preference.
Hep lipid drop: modulators of hepatic lipid droplet formation. inhibition, % at 6.5 µM. AML12 mouse hepatocytes, oleate lipid droplets, BODIPY imaging. AID 1656. 240,000 compounds, 0.4% hits;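 active means lipid droplet intensity inhibited by at least 50%, with more than 500 cells counted; inconclusive means wells with under 300 cells, treated as cytotoxic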
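Assay system: AML12 mouse liver cells | Compound dosing: One dose, 6.5 µM compound | Read-out basis: Droplet intensity reduction, % inhibition | Measured by: Fluorescence imaging, 20x objective, two fields per well | Schedule: Overnight treatment with compound plus oleate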
DTT redox prof: compounds producing H2O2 with reducing agent – biochemical, NIH compound library profiling, artefact control for MLSCN library redox annotation, primary screen; activation, % at 10 µM; DTT-dependent redox cycling H2O2, phenol red/HRP absorbance; 100% = 100 µM peroxide control, 0% = buffer; AID 878; 200,000 compounds, 0.03% hits;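 active means activation of at least 50% relative to the plate's high and low controls in the primary single-dose screen; inactive means activation below 50%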;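 further: compound incubated with DTT at 0.8 mM final as the reducing agent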
L major viab: inhibitors of Leishmania major promastigote growth | Leishmania major promastigotes, resazurin fluorescence viability | inhibition, % at 10 µM | AID 1063 | 200,000 compounds, 9% hits; in the data active means inhibition above about 50%;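 further: promastigotes grown with compound for 44 hours at 28 °C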
T cruzi inh: blocks replication of Trypanosoma cruzi. T. cruzi beta-gal in NIH3T3, luminescence, 90 h. inhibition, % (no concentration beside the values). 300,000 compounds, 1.4% hits. AID 1885;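 active means mean inhibition across valid replicates above about 55%, limit read from the data; inconclusive means mean below that limit but half or more replicates reach it; inactive means mean below it, under half of replicates reach it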;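 further: signal also drops with host cell toxicity which is not excluded here; 0% = plate median of DMSO wells and 100% = zero luminescence signal; higher percent means less beta-gal luminescence so fewer parasites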
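System: NIH/3T3 fibroblasts plus reporter T. cruzi. Medium: DMEM plus 2% FBS. Probe or stimulus: 5000 reporter trypomastigotes per well. Compound: single 50 nL compound addition per well in DMSO. Incubation: co-culture of at least 90 h after 3 h attachment. Detection: GalScreen β-gal luminescence, detergent lysis, 60 min. Evaluation: parasite load inhibition, %.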
MPTP block: permeability transition pore inhibition; isolated mouse mitochondria, Ca2+ swelling absorbance, 30 min; inhibition, % at 10 µM; 360,000 compounds, 1.4% hits; AID 602449;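 active means inhibition of 50% or more, scaled per plate between neutral and stimulator controls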;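 further: 0% = DMSO wells given calcium and 100% = 1 mM EGTA wells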
* hit, by the source's call.

How did CCOc1ccc(Cl)cc1CNCCc1ccc(F)cc1 do in these assays?
Hep lipid drop: -3.6; DTT redox prof: -0.2; L major viab: 64.6*; T cruzi inh: 40.5; MPTP block: 3.5

Results for CN1CCN(Cc2nc3ccccc3c(=O)[nH]2)CC1 ?
Hep lipid drop: 18.5; DTT redox prof: 1.4; L major viab: -1.4; T cruzi inh: 28.2; MPTP block: -0.7

How did Oc1ccc(CC2(N3CCCC3)CCCCC2)cc1 do in these assays?
Hep lipid drop: -0.3; T cruzi inh: -17.4; MPTP block: 0.9

How did COc1cc(N2CCOCC2)ccc1/C=C1\C(=O)NC(=O)N(Cc2ccc3c(c2)OCO3)C1=O do in these assays?
Hep lipid drop: 2.8; DTT redox prof: -1.6; L major viab: -0.8; T cruzi inh: 5.4; MPTP block: 5.4

How did Cc1ccc(S(=O)(=O)N(C)CCCC(=O)N2CCN(c3ccccn3)CC2)cc1 do in these assays?
DTT redox prof: 1.3; L major viab: 89.6*; T cruzi inh: 13.4; MPTP block: 0.2

Results for COc1cccc(C2CC3C(=O)C=CC2N3Cc2ccccc2)c1 (stereo not given) ?
Hep lipid drop: -22.3; DTT redox prof: 0.0; L major viab: 99.1*; T cruzi inh: 4.6; MPTP block: -1.0

What do the screens show for `CC(C)OCCCNC(=O)c1c(N)n(Cc2cccs2)c2nc3ccccc3nc12`?
DTT redox prof: -2.1; L major viab: 17.9; T cruzi inh: 50.1; MPTP block: 2.0

Results for Cc1ccc2c(c1)C1CN(C)CCC1N2C(=O)c1cccnc1Cl (stereo not given) ?
Hep lipid drop: 1.5; T cruzi inh: -5.4; MPTP block: 0.6

How did COc1ccc2c(c1OC)CN1CCc3cc4c(cc3C1C2)OCO4 (stereo not given) do in these assays?
Hep lipid drop: -0.4; T cruzi inh: 57.9*; MPTP block: 0.2

Results for COc1ccccc1Sc1ccccc1CC(C)N (stereo not given) ?
Hep lipid drop: -9.8; DTT redox prof: -0.1; L major viab: 94.8*; T cruzi inh: -2.2; MPTP block: 0.4

What do the screens show for `C[C@]12CC[C@@H](O)C[C@@H]1CC[C@@H]1[C@@H]2CC[C@]2(C)C(=O)[C@H](O)C[C@@H]12`?
MPTP block: 1.2

How did CC(C)OC1CCCC(O)C1CC(=O)O (stereo not given) do in these assays?
Hep lipid drop: 0.3; T cruzi inh: -0.7; MPTP block: 0.3

How did CCNC(=S)N1CCn2cccc2C1c1cccnc1 (stereo not given) do in these assays?
Hep lipid drop: 5.8; DTT redox prof: -0.5; L major viab: 70.4*; T cruzi inh: 30.4; MPTP block: 0.0

How did Cc1ccc(S(=O)(=O)N(C)C/N=C(\N)N[N+](=O)[O-])cc1 do in these assays?
Hep lipid drop: -0.6; DTT redox prof: -0.3; L major viab: -4.0; T cruzi inh: -9.6; MPTP block: 0.8

How did COc1ccc2c(c1OC)CN1CCc3cc4c(cc3[C@H]1C2)OCO4 do in these assays?
MPTP block: 2.9

What do the screens show for `Fc1ccccc1CCNCc1cccc2ccccc12`?
Hep lipid drop: -11.1; DTT redox prof: 0.5; L major viab: 77.4*; T cruzi inh: 9.3; MPTP block: 2.1

Results for CCCCCCn1c(=O)c(C(=O)Nc2nnc(C)s2)c(O)c2ccccc21 ?
Hep lipid drop: -0.9; DTT redox prof: -0.5; L major viab: 3.6; T cruzi inh: -14.2

What do the screens show for `COc1ccc(/C=C/C(=O)c2c(O)n(CCC3=CCCCC3)c(=O)[nH]c2=O)cc1`?
Hep lipid drop: -1.5; DTT redox prof: 0.6; L major viab: 76.5*; T cruzi inh: -7.8; MPTP block: -3.2

What do the screens show for `OCCOCCO`?
MPTP block: 1.0

How did C=CCCC1(C2=CCCCC2)C(=O)NC(=O)NC1=O do in these assays?
MPTP block: -0.5

How did O=C1/C(=C\c2ccc(Cl)c(Cl)c2)N2CCC1CC2 do in these assays?
Hep lipid drop: -20.6; T cruzi inh: 16.0; MPTP block: 0.1

What do the screens show for `O=C1NC(=O)N(c2ccc(Cl)cc2)C(=O)/C1=C\c1ccc(Sc2nc3ccccc3[nH]2)o1`?
Hep lipid drop: 4.9; DTT redox prof: -0.2; L major viab: 45.5; T cruzi inh: -28.2; MPTP block: 47.0

Results for COc1ccc(CCNC(C)CCc2ccc(OC)cc2)cc1 (stereo not given) ?
Hep lipid drop: -20.6; DTT redox prof: 0.1; L major viab: 92.7*; T cruzi inh: 43.7; MPTP block: 1.3

How did CN1CCN(Cc2ccccc2Sc2ccccc2)CC1 do in these assays?
Hep lipid drop: -4.4; DTT redox prof: -0.1; L major viab: 100.2*; T cruzi inh: 34.7; MPTP block: -0.2

What do the screens show for `COC(=O)C1=C(c2c(C)noc2C)C[C@@H]2CC[C@H]1N2C(=O)NCC1CC1`?
MPTP block: -0.3

Results for Clc1ccc(-c2nc3ccc(Cl)cn3c2CN2CCCCC2)cc1 ?
Hep lipid drop: 0.9; T cruzi inh: 38.0; MPTP block: -1.7

Results for NS(=O)(=O)c1ccc(N=Cc2c(O)n(C3CCCCC3)c(=O)n(C3CCCCC3)c2=O)cc1 ?
DTT redox prof: -0.8; L major viab: 65.3*; T cruzi inh: inconclusive; MPTP block: 5.7

Results for CC(C)N1OC2CC1c1nc3ccccc3n1C2 (stereo not given) ?
T cruzi inh: -22.1; MPTP block: -1.6

Results for O=C1NC(=O)N(Cc2ccccc2)C(=O)/C1=C\C=C\c1ccco1 ?
Hep lipid drop: -0.8; DTT redox prof: 5.2; L major viab: 76.6*; T cruzi inh: -17.7; MPTP block: -1.3

Results for CC1CCC(C(C)C)C(OC(=O)Cn2c(COc3ccccc3)[n+](C)c3ccccc32)C1 (stereo not given) ?
Hep lipid drop: 9.0; T cruzi inh: 73.0*; MPTP block: 38.6

How did Clc1ccccc1NC1=NCCCS1 do in these assays?
Hep lipid drop: -12.2; T cruzi inh: -17.0; MPTP block: 0.2

What do the screens show for `Cc1ccc(N2C(=O)NC(=O)/C(=C\C=C\c3ccco3)C2=O)cc1`?
Hep lipid drop: -4.9; T cruzi inh: -23.2; MPTP block: 1.0

How did Fc1ccc(C2=CCN(C(c3cccs3)c3nnnn3CCc3ccccc3)CC2)cc1 (stereo not given) do in these assays?
Hep lipid drop: 3.7; DTT redox prof: 0.1; L major viab: 99.8*; T cruzi inh: 45.7; MPTP block: 0.2

Results for COc1ccc(-[n+]2c(-c3ccccc3)cc(-c3ccc(C)cc3)cc2-c2ccccc2)cc1 ?
Hep lipid drop: -118.3; T cruzi inh: 61.0*; MPTP block: 10.8

What do the screens show for `CCCCNC(=O)NC(C(N)=O)P(=O)(OCC)OCC` (stereo not given)?
Hep lipid drop: -10.7; T cruzi inh: -2.9; MPTP block: -0.9
